From publication PMC9539578 (Basic & Clinical Pharmacology & Toxicology, 2022)
Counter-ions that a name gives are not always drawn. Where a SMILES comes first, the peptide text is derived from it.

What was measured:
GPR15 receptor (Gi/o) = biological target: T1, GPR15 receptor (Gi/o) (Homo sapiens, UniProt P49685); assay: HTRF Gi cAMP assay; type: cell-based
T1 sequence (P49685 1-360): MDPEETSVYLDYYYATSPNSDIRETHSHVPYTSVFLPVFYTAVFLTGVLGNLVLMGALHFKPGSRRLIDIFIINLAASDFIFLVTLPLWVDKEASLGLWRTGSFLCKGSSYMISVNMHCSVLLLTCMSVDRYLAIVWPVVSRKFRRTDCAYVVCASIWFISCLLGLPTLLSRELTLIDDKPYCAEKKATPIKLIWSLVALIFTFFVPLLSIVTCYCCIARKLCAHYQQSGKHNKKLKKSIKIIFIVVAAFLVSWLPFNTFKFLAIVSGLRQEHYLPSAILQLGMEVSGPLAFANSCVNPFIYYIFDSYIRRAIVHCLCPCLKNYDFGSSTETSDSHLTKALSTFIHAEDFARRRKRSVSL
Summary of the method: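 HEK293A cells stably expressing human GPR15 (G418-selected) were harvested non-enzymatically. Where stated, cells were pretreated 24 h with PTX 100 ng/ml. 4000 cells/well in HBSS/20 mM HEPES/1 mM CaCl2/1 mM MgCl2/100 μM IBMX, pH 7.4, were mixed with threefold-diluted peptide in ligand buffer containing 3 μM forskolin, 30 min at room temperature. HTRF cAMP detection ran 1 h in the dark. Standard-curve cAMP was normalized to forskolin and given a four-parameter EC50 fit; triplicates, 3–5 experiments.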

β2‐adrenergic receptor = assay: HTRF Gs cAMP assay, positive control; type: cell-based; details: endogenous receptor in HEK293A cells
Summary of the method: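 Run like the Gi cAMP assay without forskolin. HEK293A-GPR15 cells in HBSS/HEPES buffer with 100 μM IBMX, pH 7.4, were stimulated with isoproterenol via the endogenous β2-adrenergic receptor, 30 min at room temperature. HTRF cAMP detection ran 1 h in the dark (665/615 nm). cAMP from a standard curve, buffer-corrected and normalized to the isoproterenol maximum; 3–5 experiments in triplicate.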

[1] = tested on: muscarinic acetylcholine receptors; assay: HTRF Gq IP1 assay, positive control; type: cell-based; details: endogenous receptors (mAChR1, mAChR3 and mAChR5) in HEK293A cells
Summary of the method: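 Carbachol, added at 2× final concentration in HBSS/20 mM HEPES/1 mM CaCl2/1 mM MgCl2/0.01% pluronic acid, pH 7.4, acted on 20 000 HEK293A-GPR15 cells/well with 30 mM LiCl for 30 min at 37 °C. HTRF IP1 detection ran 1 h in the dark at room temperature (665/615 nm). IP1 from a standard curve, buffer-corrected and normalized to the carbachol maximum; 3–5 experiments in triplicate.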

GPR15 receptor / Gi1 = GPR15 receptor / Gi1 (Homo sapiens, UniProt P49685); assay: BRET G protein activation assay, Gi1; type: cell-based, human (GPR15); rat (Gi1)
Chain of GPR15 receptor / Gi1 (P10824 2-354 partner limits assumed, one chain of several): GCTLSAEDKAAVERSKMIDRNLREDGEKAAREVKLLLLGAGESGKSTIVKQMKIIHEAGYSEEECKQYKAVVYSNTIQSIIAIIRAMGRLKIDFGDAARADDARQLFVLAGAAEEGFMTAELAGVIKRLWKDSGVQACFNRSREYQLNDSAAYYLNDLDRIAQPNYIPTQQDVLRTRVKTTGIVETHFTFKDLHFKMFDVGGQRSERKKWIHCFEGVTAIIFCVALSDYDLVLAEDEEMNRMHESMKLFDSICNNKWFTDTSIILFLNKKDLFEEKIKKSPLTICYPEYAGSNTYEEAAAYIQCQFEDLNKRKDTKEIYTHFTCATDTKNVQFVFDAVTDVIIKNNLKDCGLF
Chain of GPR15 receptor / Gi1 (P62873 2-340 partner limits assumed, one chain of several): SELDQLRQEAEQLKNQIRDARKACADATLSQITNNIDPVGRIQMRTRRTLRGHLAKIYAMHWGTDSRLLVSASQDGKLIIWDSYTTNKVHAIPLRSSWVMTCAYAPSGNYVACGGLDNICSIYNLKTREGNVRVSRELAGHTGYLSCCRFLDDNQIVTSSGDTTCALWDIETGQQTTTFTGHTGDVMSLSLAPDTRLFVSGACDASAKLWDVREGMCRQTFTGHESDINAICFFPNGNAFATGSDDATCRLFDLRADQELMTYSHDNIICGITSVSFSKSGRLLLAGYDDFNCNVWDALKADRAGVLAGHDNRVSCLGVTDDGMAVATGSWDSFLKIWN
Chain of GPR15 receptor / Gi1 (P59768 2-68 partner limits assumed, one chain of several): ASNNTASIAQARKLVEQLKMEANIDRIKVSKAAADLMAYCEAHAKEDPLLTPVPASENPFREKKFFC
Summary of the method: (§1)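 HEK293A cells transfected 20–24 h before assay with GPR15 (1.26 μg), Venus(155–239)-Gβ1, Venus(1–155)-Gγ2 and masGRK3ct-Nluc (0.21 μg each), and an optimized amount of the Gα DNA. Cells were given furimazine (1:250) for 3 min, then rising agonist concentrations. BRET ratio is 535/475 nm emission. Emax per concentration was buffer-corrected, normalized to the maximum, and fitted with a four-parameter model. 3–5 independent experiments, 2–3 replicates.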

GPR15 receptor / Gi2 = GPR15 receptor / Gi2 (Homo sapiens, UniProt P49685); assay: BRET G protein activation assay, Gi2; type: cell-based, human (GPR15); rat (Gi2)
Chain of GPR15 receptor / Gi2 (P04897 2-355 partner limits assumed, one chain of several): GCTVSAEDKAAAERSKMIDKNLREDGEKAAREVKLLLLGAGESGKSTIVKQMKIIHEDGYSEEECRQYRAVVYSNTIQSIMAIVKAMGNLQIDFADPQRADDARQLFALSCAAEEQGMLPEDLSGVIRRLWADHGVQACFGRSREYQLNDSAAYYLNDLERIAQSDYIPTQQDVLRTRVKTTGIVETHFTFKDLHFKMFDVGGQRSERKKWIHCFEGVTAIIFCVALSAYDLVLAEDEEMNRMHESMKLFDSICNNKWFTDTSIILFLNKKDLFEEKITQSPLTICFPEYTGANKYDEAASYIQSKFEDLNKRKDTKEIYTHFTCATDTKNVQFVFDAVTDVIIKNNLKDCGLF
Chain of GPR15 receptor / Gi2 (P62873 2-340 partner limits assumed, one chain of several): as the sequence (P62873 2-340 partner limits assumed, one chain of several) above
Chain of GPR15 receptor / Gi2 (P59768 2-68 partner limits assumed, one chain of several): as the sequence (P59768 2-68 partner limits assumed, one chain of several) above
Summary of the method: as §1

GPR15 receptor / Gi3 = GPR15 receptor / Gi3 (Homo sapiens, UniProt P49685); assay: BRET G protein activation assay, Gi3; type: cell-based, human (GPR15); rat (Gi3)
Chain of GPR15 receptor / Gi3 (P08753 2-354 partner limits assumed, one chain of several): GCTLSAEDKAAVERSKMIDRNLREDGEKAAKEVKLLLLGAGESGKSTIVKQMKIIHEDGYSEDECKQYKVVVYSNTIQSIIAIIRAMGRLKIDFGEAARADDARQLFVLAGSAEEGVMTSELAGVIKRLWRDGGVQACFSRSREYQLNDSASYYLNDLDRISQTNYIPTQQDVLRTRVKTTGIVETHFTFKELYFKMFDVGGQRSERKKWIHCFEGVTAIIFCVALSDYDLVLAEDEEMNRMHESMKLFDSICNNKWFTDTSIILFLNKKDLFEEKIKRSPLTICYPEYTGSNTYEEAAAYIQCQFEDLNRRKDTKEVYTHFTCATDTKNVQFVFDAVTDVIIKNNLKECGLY
Chain of GPR15 receptor / Gi3 (P62873 2-340 partner limits assumed, one chain of several): as the sequence (P62873 2-340 partner limits assumed, one chain of several) above
Chain of GPR15 receptor / Gi3 (P59768 2-68 partner limits assumed, one chain of several): as the sequence (P59768 2-68 partner limits assumed, one chain of several) above
Summary of the method: as §1

GPR15 receptor / GoA = GPR15 receptor / GoA (Homo sapiens, UniProt P49685); assay: BRET G protein activation assay, GoA; type: cell-based
Chain of GPR15 receptor / GoA (P09471 2-354 partner limits assumed, one chain of several): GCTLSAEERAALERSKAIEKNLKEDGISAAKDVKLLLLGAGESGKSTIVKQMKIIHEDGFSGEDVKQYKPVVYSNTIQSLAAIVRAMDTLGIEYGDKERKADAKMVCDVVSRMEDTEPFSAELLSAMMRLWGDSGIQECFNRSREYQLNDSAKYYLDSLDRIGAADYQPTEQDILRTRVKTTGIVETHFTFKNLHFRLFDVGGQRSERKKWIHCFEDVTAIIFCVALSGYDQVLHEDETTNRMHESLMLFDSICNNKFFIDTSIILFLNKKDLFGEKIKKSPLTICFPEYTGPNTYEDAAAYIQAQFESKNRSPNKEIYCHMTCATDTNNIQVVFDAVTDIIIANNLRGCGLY
Chain of GPR15 receptor / GoA (P62873 2-340 partner limits assumed, one chain of several): as the sequence (P62873 2-340 partner limits assumed, one chain of several) above
Chain of GPR15 receptor / GoA (P59768 2-68 partner limits assumed, one chain of several): as the sequence (P59768 2-68 partner limits assumed, one chain of several) above
Summary of the method: as §1

GPR15 receptor / GoB = GPR15 receptor / GoB (Homo sapiens, UniProt P49685); assay: BRET G protein activation assay, GoB; type: cell-based
Chain of GPR15 receptor / GoB (P09471 2-354 isoform P09471-2 partner limits assumed, one chain of several): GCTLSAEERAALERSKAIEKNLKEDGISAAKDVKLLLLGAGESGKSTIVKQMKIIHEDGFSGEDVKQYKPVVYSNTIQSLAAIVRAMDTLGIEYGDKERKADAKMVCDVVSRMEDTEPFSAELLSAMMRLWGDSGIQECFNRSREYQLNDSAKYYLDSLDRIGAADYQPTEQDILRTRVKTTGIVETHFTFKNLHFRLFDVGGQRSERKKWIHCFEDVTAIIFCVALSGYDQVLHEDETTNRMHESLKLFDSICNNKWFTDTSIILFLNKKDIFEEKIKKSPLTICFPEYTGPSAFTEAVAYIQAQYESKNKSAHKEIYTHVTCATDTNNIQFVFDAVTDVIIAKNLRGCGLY
Chain of GPR15 receptor / GoB (P62873 2-340 partner limits assumed, one chain of several): as the sequence (P62873 2-340 partner limits assumed, one chain of several) above
Chain of GPR15 receptor / GoB (P59768 2-68 partner limits assumed, one chain of several): as the sequence (P59768 2-68 partner limits assumed, one chain of several) above
Summary of the method: as §1

[2] = biological target: T2, G protein-coupled receptor 15 (GPR15) (human) (UniProt P49685)
T2 sequence: T1 sequence (P49685 1-360)

With pertussis toxin [PTX] the “inhibition of cAMP production in presence of PTX” value (GPR15 receptor (Gi/o); hGPR15-HEK293A, PTX 100 ng/ml for 24 h) was “inhibition could be eliminated”.

In the case of `CC(C)NCC(O)c1ccc(O)c(O)c1` (stereo not drawn) [isoproterenol, isoproterenol bitartrate salt], the cAMP level (β2‐adrenergic receptor) is reported as “robust cAMP level increase”.

`C[N+](C)(C)CCOC(N)=O` [carbachol, carbamoylcholine chloride] was tested, and the IP1 level [1] was “robust IP1 level increase”.

`CC(C)C[C@H](NC(=O)[C@H](C)NC(=O)CNC(=O)[C@@H]1CCCN1C(=O)[C@@H](NC(=O)[C@@H](NC(=O)[C@H](Cc1c[nH]c2ccccc12)NC(=O)[C@@H](N)CC(C)C)C(C)C)C(C)C)C(=O)N1CCC[C@H]1C(=O)N[C@@H](CCC(N)=O)C(=O)N[C@H](C(=O)O)C(C)C` [GPR15L(71–81)] (H-LWVVPGALPQV-OH) showed an EC50 (GPR15 receptor / Gi1) of 724 nM, an EC50 (GPR15 receptor / Gi2) of 1700 nM and an EC50 (GPR15 receptor / Gi3) of 912 nM. It also gave an EC50 (GPR15 receptor / GoA) of 3020 nM, an EC50 (GPR15 receptor / GoB) of 2510 nM and an EC50 (GPR15 receptor (Gi/o)) of 407 nM.

LWVVPGALPQV [human GPR15L(71–81) peptide] was tested, and the pEC50, BRET G protein activation assay, Gi1 [2] was 6.14, the pEC50, BRET G protein activation assay, Gi2 [2] was 5.77 and the pEC50, BRET G protein activation assay, Gi3 [2] was 6.04. For the same molecule, the pEC50, BRET G protein activation assay, GoA [2] was 5.52.

B1: human GPR15L(25–81) peptide (ligand)
peptide: KRRPAKAWSGRRTRLCCHRVPSPNSTNLKGHHVRLCKPCKLEPEPRLWVVPGALPQV
Work on B1 yielded a pEC50, BRET G protein activation assay, Gi1 [2] of 7.79, a pEC50, BRET G protein activation assay, Gi2 [2] of 7.14 and a pEC50, BRET G protein activation assay, Gi3 [2] of 7.69. For the same molecule, the pEC50, BRET G protein activation assay, GoA [2] was 7.28 and the pEC50, BRET G protein activation assay, GoB [2] was 7.54.
